Experimental data: ChEMBL document CHEMBL1152308, “Cytotoxic phenanthrenequinones and 9,10-dihydrophenanthrenes from Calanthe arisanensis” (J Nat Prod, 2009)
pEC50: −log10 of the molar value. Converted amounts (≈) assume the structure as drawn.

Key:
Format in all cases: functional, cell-based
A549 = assay: Cytotoxicity against human A549 cells after 3 days by sulforhodamine B assay; details: A549, 72 h
Method in brief: (§1)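 Freshly trypsinized cells seeded at 5000 per well; compounds added from DMSO-diluted stock. Cells grown in RPMI-1640 with 25 mM HEPES, 0.25% sodium bicarbonate, 10% FBS and 100 μg/mL kanamycin. After three days, attached cells fixed with cold 10% TCA and stained with 0.4% SRB. Bound dye solubilized and absorbance read at 562 nm. EC50 (50% growth reduction) averaged from at least three independent determinations.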

PC-3 = assay: Cytotoxicity against human PC3 cells after 3 days by sulforhodamine B assay; details: PC-3, 72 h; method in brief: as §1
DU-145 = assay: Cytotoxicity against human DU145 cells after 3 days by sulforhodamine B assay; details: DU-145, 72 h; method in brief: as §1
HCT-8 = assay: Cytotoxicity against human HCT8 cells after 3 days by sulforhodamine B assay; details: HCT-8, 72 h; method in brief: as §1
MCF7 = assay: Cytotoxicity against human MCF7 cells after 3 days by sulforhodamine B assay; details: MCF7, 72 h; method in brief: as §1
KB = assay: Cytotoxicity against human KB cells after 3 days by sulforhodamine B assay; details: 72 h; method in brief: as §1
[1] = Cytotoxicity against human KBVIN cells after 3 days by sulforhodamine B assay; details: 72 h; method in brief: as §1

SMILES | EC50 (A549) [µg/mL] | EC50 (PC-3) [µg/mL] | EC50 (DU-145) [µg/mL] | EC50 (HCT-8) [µg/mL] | EC50 (MCF7) [µg/mL] | EC50 (KB) [µg/mL] | EC50 [1] [µg/mL] | pEC50 (A549) | pEC50 (HCT-8) | pEC50 (MCF7)
COc1cc(O)cc2c1-c1ccc(O)cc1CC2 | 5.05 | 2.82 (≈ 11.6 µM) | 4.79 (≈ 19.8 µM) | 3.84 | 1.8 | 3.4 (≈ 14 µM) | 7.92 (≈ 32.7 µM) |  |  | 
COc1cc2c(cc1O)CCc1cc(O)cc(OC)c1-2 | 4.24 | 2.67 (≈ 9.81 µM) | 5.38 (≈ 19.8 µM) | 4.55 | 2.59 | 3.9 (≈ 14.3 µM) | 5.84 (≈ 21.4 µM) |  |  | 
COc1cc(O)c(-c2c(O)cc(OC)c3c2CCc2cc(O)ccc2-3)c2c1-c1ccc(O)cc1CC2 | 4.61 | 5.37 (≈ 11.1 µM) | 4.11 (≈ 8.52 µM) | 4.6 | 3.5 | 4.4 (≈ 9.12 µM) | 3.96 (≈ 8.21 µM) |  |  | 
COC1=CC(=O)c2ccc3ccccc3c2C1=O [ANNOQUINONE A] |  |  |  |  |  | 0.16 (≈ 0.672 µM) |  |  |  | 
COc1cc2ccc3cccc(O)c3c2c(OC)c1O [BULBOPHYLLANTHRIN] | 5.06 | 3.38 (≈ 12.5 µM) | 8.29 (≈ 30.7 µM) | 5.26 | 3.26 | 5.63 (≈ 20.8 µM) | 6.99 (≈ 25.9 µM) |  |  | 
COc1cc2c(c(OC)c1O)-c1c(O)ccc(O)c1CC2 [CALANHYDROQUINONE A] | 3.58 | 2.52 (≈ 8.74 µM) | 5.84 (≈ 20.3 µM) | 4.57 | 2.31 | 3.47 (≈ 12 µM) | 5.37 (≈ 18.6 µM) |  |  | 
COc1c(O)cc2c(c1OC)-c1c(O)ccc(O)c1CC2 [CALANHYDROQUINONE B] | 4.07 | 2.62 (≈ 9.09 µM) | 5.46 (≈ 18.9 µM) | 5.16 | 3.28 | 3.75 (≈ 13 µM) | 5.24 (≈ 18.2 µM) |  |  | 
COc1cc2c(c(OC)c1OC)-c1c(O)ccc(O)c1CC2 [CALANHYDROQUINONE C] | 2.36 | 0.85 (≈ 2.81 µM) | 3.78 (≈ 12.5 µM) | 3.96 | 1.7 | 2.86 (≈ 9.46 µM) | 4.73 (≈ 15.6 µM) |  |  | 
COc1cc(O)c2c(c1)CCc1ccc(O)c(OC)c1-2 [CALANPHENANTHRENE A] | 7.71 | 7.06 (≈ 25.9 µM) | 13.2 (≈ 48.5 µM) | 6.73 | 6.52 | 11.8 (≈ 43.3 µM) | 5.48 (≈ 20.1 µM) |  |  | 
COC1=CC(=O)c2ccc3cc(OC)c(OC)c(O)c3c2C1=O [CALANQUINONE A] | 0.19 | 0.16 (≈ 0.509 µM) | 0.34 (≈ 1.08 µM) | 0.2 | < 0.02 | 0.32 (≈ 1.02 µM) | 0.45 (≈ 1.43 µM) |  |  | 
COC1=CC(=O)c2ccc3cc(OC)c(O)c(OC)c3c2C1=O [CALANQUINONE B] | 4.54 | 1.55 (≈ 4.93 µM) | 6.45 (≈ 20.5 µM) | 4.56 | 1.81 | 6.46 (≈ 20.6 µM) | 13.3 (≈ 42.3 µM) |  |  | 
COc1cc2c(c(OC)c1O)C1=C(CC2)C(=O)C=CC1=O [CALANQUINONE C] | 3.58 | 2.07 (≈ 7.23 µM) | 4.34 (≈ 15.2 µM) | 4.14 | 2.12 | 2.97 (≈ 10.4 µM) | 4.68 (≈ 16.3 µM) |  |  | 
COc1cc(O)c(-c2c(O)cc(OC)c3c2ccc2cc(O)ccc23)c2c1-c1ccc(O)cc1CC2 [CIRRHOPETALANTHRIN] |  |  |  |  |  |  |  | 4.95 | 5.14 | 4.90
CC(=O)O[C@H]1C(=O)[C@@]2(C)[C@H]([C@H](OC(=O)c3ccccc3)[C@]3(O)C[C@H](OC(=O)[C@H](O)[C@@H](NC(=O)c4ccccc4)c4ccccc4)C(C)=C1C3(C)C)[C@]1(OC(C)=O)CO[C@@H]1C[C@@H]2O [PACLITAXEL] | < 0.005 | 0.0097 (≈ 0.0114 µM) | < 0.005 | 0.21 | 0.0072 | < 0.005 | 2.16 (≈ 2.53 µM) |  |  | 
COC1=CC(=O)c2ccc3cc(OC)c(OC)cc3c2C1=O [SPHENONE A] |  |  |  |  |  | 2.7 (≈ 9.05 µM) |  |  |  | 
